Laboratory results reported in ChEMBL document CHEMBL1122807, “2-Substituted thiazolidine-4(R)-carboxylic acids as prodrugs of L-cysteine. Protection of mice against acetaminophen hepatotoxicity” (1984).

Assays:
Mus musculus [1] = assay: Compound was evaluated for its protective activity against acetaminophen (750 mg ([…]) /kg) toxicity, given intraperitoneally in mice and the number of animals with liver necrosis was determined after 3h; assay type: functional
Outline: (§1)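 Overnight-fasted (16 h) Swiss-Webster mice received acetaminophen 750 mg/kg ip, then test agent 2.45 mmol/kg ip 0.5 h later. Agents were made at 15 mg/mL in sterile 0.1 N NaHCO3 (one in sterile water), pH 6.5–7.5, and used within 1 h. Liver sections from the first 18 animals per agent were coded and graded 0 to 4+ blind. Results pooled from ≥3 replicate experiments.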

Mus musculus [2] = assay: Compound was evaluated for its protective activity against acetaminophen (750 mg ([…]) /kg) toxicity, given intraperitoneally in mice and the number of animals with liver necrosis was determined after 0h; assay type: functional
Mus musculus [3] = assay: Compound was evaluated for its protective activity against acetaminophen (750 mg ([…]) /kg) toxicity, given intraperitoneally in mice and the number of animals with liver necrosis was determined
Mus musculus [4] = assay: Compound was evaluated for its protective activity against acetaminophen (750 mg ([…]) /kg) toxicity, given intraperitoneally in mice and the number of animals with liver necrosis was determined after 1 hr; assay type: functional
Mus musculus [5] = assay: Compound was evaluated for its protective activity against acetaminophen (750 mg ([…]) /kg) toxicity, given intraperitoneally in mice and the survival of the mice was determined at 48 h; 13/24; assay type: functional
Outline: (§2)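 Swiss-Webster mice were fasted overnight (16 h) before use. Test compound, made up as a 15 mg/mL solution in sterile 0.1 N NaHCO3 (pH 6.5–7.5) and used within 1 h of preparation, was given at 2.45 mmol/kg ip 0.5 h after acetaminophen ip. Survivors were counted at 48 h. Counts are cumulative over at least three replicate experiments run at different times.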

Mus musculus [6] = assay: Compound was evaluated for its protective activity against acetaminophen (750 mg ([…]) /kg) toxicity, given intraperitoneally in mice and the number of animals with liver necrosis was determined after 2 hr; assay type: functional; outline: as §1
Mus musculus [7] = assay: Compound was evaluated for its protective activity against acetaminophen (750 mg ([…]) /kg) toxicity, given intraperitoneally in mice and the survival of the mice was determined at 48 h; 23/26; assay type: functional; outline: as §2
Mus musculus [8] = species on record: Mus musculus; assay: Compound was evaluated for the excretion of 14CO2 (carbon dioxide) in expired air of mice and the activity was determined as percent of dose excreted as 14CO2 at following time intervals - 4-8h; assay type: functional
Outline: (§3)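 Mice were dosed with thiazolidine carrying 14C at ring C-2 and the methyl carbon. Expired 14CO2 was trapped, and the trap was changed at 4, 8, 12, 16 and 24 h. Aliquots were counted by liquid scintillation against an aqueous Na2 14CO3 standard and expressed as percent of dose. The experiment was repeated in a second mouse (24 g, 2.57 mmol/kg).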

Mus musculus [9] = species on record: Mus musculus; assay: Compound was evaluated for the excretion of 14CO2 (carbon dioxide) in expired air of mice and the activity was determined as percent of dose excreted as 14CO2 at following time intervals - 0-4 hr; assay type: functional; outline: as §3
Mus musculus [10] = species on record: Mus musculus; assay: Compound was evaluated for the excretion of 14CO2 (carbon dioxide) in expired air of mice and the activity was determined as percent of dose excreted as 14CO2 at following time intervals - 12-16 h; assay type: functional; outline: as §3
Mus musculus [11] = species on record: Mus musculus; assay: Compound was evaluated for the excretion of 14CO2 (carbon dioxide) in expired air of mice and the activity was determined as percent of dose excreted as 14CO2 at following time intervals - 8-12h; assay type: functional; outline: as §3
Mus musculus [12] = assay: Compound was evaluated for its protective activity against acetaminophen (750 mg ([…]) /kg) toxicity, given intraperitoneally in mice and the survival of the mice was determined at 48 h; 28/30; assay type: functional
Mus musculus [13] = species on record: Mus musculus; assay: Compound was evaluated for the excretion of 14CO2 (carbon dioxide) in expired air of mice and the activity was determined as percent of dose excreted as 14CO2 at following time intervals - 16-24h; assay type: functional; outline: as §3
Mus musculus [14] = assay: Compound was evaluated for its protective activity against acetaminophen (750 mg ([…]) /kg), given intraperitoneally) in mice and the number of animals with liver necrosis was determined after 3h; assay type: functional; outline: as §1
Mus musculus [15] = assay: Compound was evaluated for its protective activity against acetaminophen (750 mg ([…]) /kg) toxicity, given intraperitoneally in mice and the survival of the mice was determined at 48 h; 0/18; assay type: functional; outline: as §2
Mus musculus [16] = assay: Compound was evaluated for its protective activity against acetaminophen (750 mg ([…]) /kg) toxicity, given intraperitoneally in mice and the survival of the mice was determined at 48 h; 19/24; assay type: functional; outline: as §2
Mus musculus [17] = assay: Compound was evaluated for its protective activity against acetaminophen (750 mg ([…]) /kg) toxicity, given intraperitoneally in mice and the survival of the mice was determined at 48 h; 24/24; assay type: functional; outline: as §2
Mus musculus [18] = assay: Compound was evaluated for its protective activity against acetaminophen (750 mg ([…]) /kg) toxicity, given intraperitoneally in mice and the survival of the mice was determined at 48 h; 17/17; assay type: functional
Mus musculus [19] = assay: Compound was evaluated for its protective activity against acetaminophen (750 mg ([…]) /kg) toxicity, given intraperitoneally in mice and the survival of the mice was determined at 48 h; 30/30; assay type: functional; outline: as §2

SMILES	No. of animals with liver necrosis (Mus musculus [1])	No. of animals with liver necrosis (Mus musculus [2])	No. of animals with liver necrosis (Mus musculus [3])	No. of animals with liver necrosis (Mus musculus [4])	No. of animals with liver necrosis (Mus musculus [6])	also measured
O=C(O)[C@@H]1CSC(c2ccncc2)N1 (some centres undefined)	5	2	6	4	1	Survival (Mus musculus [5]): 13
O=C(O)[C@@H]1CSC(c2ccccc2)N1 (some centres undefined)	6	7	2	–	3	Survival (Mus musculus [7]): 23
CC1N[C@H](C(=O)O)CS1 (some centres undefined)	–	17	1	–	–	Of dose excreted (Mus musculus [8]): 7%; Of dose excreted (Mus musculus [9]): 61.9%; Of dose excreted (Mus musculus [10]): 2.9%; Of dose excreted (Mus musculus [11]): 4.3%; Survival (Mus musculus [12]): 28; Of dose excreted (Mus musculus [13]): 3.7%
CC1N[C@@H](C(=O)O)CS1 (some centres undefined)	–	–	17	–	–	No. of animals with liver necrosis (Mus musculus [14]): 1; Survival (Mus musculus [15]): 0
CCC1N[C@H](C(=O)O)CS1 (some centres undefined)	3	3	6	3	3	Survival (Mus musculus [16]): 19
CCCCCC1N[C@H](C(=O)O)CS1 (some centres undefined)	–	16	–	2	–	Survival (Mus musculus [17]): 24
CC(=O)N[C@@H](CS)C(=O)O [ACETYLCYSTEINE]	–	15	–	2	–	Survival (Mus musculus [18]): 17
CCCC1N[C@H](C(=O)O)CS1 (some centres undefined)	–	9	2	6	1	Survival (Mus musculus [19]): 30
